697 NFkB inh: inhibitors of PMA/ionomycin-induced NF-kB reporter, 697 cells, primary screen, B-cell NF-kB inhibitor project, cell-based, luminescence, uHTS | inhibition, % at 4 µM | 0.33% of 330,000 active | 697 B-cell NF-kB luciferase reporter, 16 h; in the data active means inhibition above about 35%
Jurkat NFkB inh: inhibitors of induced NF-kB luciferase reporter, primary screen, TCR NF-kB activation inhibitor project, cell-based, luminescence, uHTS; AID 435003, 2010; inhibition, % at 4 µM; 0.53% of 330,000 active; Jurkat, PMA/ionomycin-induced NF-kB luciferase reporter; in the data active means inhibition above about 50%
NR2E3 ag-1: NR2E3 agonists in two-hybrid cells, primary screen, cell-based, luminescence, CHO-S, Gal4-NCOR/VP16-NR2E3 | 0.35% of 360,000 active | Photoreceptor-specific nuclear receptor (Homo sapiens), Q9Y5X4 | inhibition of corepressor binding, % at 3.98 µM | luciferase;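 active means inhibition above the mean of all tested compounds plus 3 SD, cut at about 70% in these data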;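 further: higher means lower luciferase signal from less NR2E3 corepressor binding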
Target sequence (Q9Y5X4 whole entry, looked up, the tested form may be a part): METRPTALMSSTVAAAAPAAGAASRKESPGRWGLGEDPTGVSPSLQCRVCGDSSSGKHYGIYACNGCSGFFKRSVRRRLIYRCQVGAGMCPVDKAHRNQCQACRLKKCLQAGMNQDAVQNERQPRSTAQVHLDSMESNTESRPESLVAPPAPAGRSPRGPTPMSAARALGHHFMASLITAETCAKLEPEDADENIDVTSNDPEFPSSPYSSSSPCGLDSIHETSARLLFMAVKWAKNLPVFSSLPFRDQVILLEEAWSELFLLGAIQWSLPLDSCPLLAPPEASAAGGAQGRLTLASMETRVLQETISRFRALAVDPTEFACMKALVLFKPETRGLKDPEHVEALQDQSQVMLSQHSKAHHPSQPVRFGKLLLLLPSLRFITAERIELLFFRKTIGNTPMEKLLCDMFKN
MPTP inh: mitochondrial permeability transition pore inhibitors, primary screen, biochemical, isolated mouse mitochondria, absorbance; inhibition, % at 10 µM; 1.4% of 360,000 active; Ca2+ swelling absorbance, 30 min; AID 602449, 2012;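 active means inhibition of 50% or more, scaled per plate between neutral and stimulator controls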
aDG glyco act: activators of alpha-DG glycosylation, primary screen, uHTS, Pro5-aDG cells, AlphaScreen; activation, % at 10 µM; 0.22% of 360,000 active; alpha-DG glycosylation AlphaScreen (IIH6); 0% Pro5, 100% B10-LARGE cell signal;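 active means activation of at least 8% versus controls, or a plate z-score of at least 8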;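 further: Pro5 are CHO cells carrying HIG-tagged alpha-DG that lacks glycosylation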
NR2E3 ag-2: inhibitors of NR2E3-RetCOR corepressor binding, primary screen, NR2E3 agonist project, biochemical, TR-FRET, GST-NR2E3, biotin-RetCOR; Photoreceptor-specific nuclear receptor (Homo sapiens), Q9Y5X4; 1536-well; 0.12% of 320,000 active; inhibition of corepressor binding, % at 4.78 µM;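 active means percent inhibition above the cutoff of mean plus 3 SD of all tested compounds, set per screening campaign, cut at about 20% in these data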
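Assay system: NR2E3–RetCOR corepressor complex. Quantity: 1.35 nM GST-NR2E3. Buffer or medium: pH 7.5 Tris-based buffer. Reagent: biotinylated RetCOR corepressor at 7 nM final. Schedule: 5 h at 4 °C. Detection: TR-FRET, emission read at 617 and 671 nm. Replicates: one well per compound, singlicate testing.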
NR2E3 ag confirm: NR2E3 agonist confirmation in cells, cell-based, luminescence, CHO-S two-hybrid; AID 624378, 2012; inhibition, % at 3.98 µM; shares compounds with NR2E3 ag-1; 51% of 2,300 active; CHO-S mammalian two-hybrid NR2E3-NCOR, luciferase luminescence;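 active means average inhibition above a cutoff equal to the mean inhibition of all tested compounds plus one SD, cut at about 70% in these data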
GAL4-VP16 luc: GAL4-VP16 reporter modulators, confirmation, counter-screen for NR2E3 agonist project, cell-based, luminescence, CHO-S, high throughput; inhibition, % at 3.98 µM; 29% of 2,300 active; shares compounds with NR2E3 ag-1; CHO-S GAL4-VP16 luciferase reporter;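 active means mean inhibition above a cutoff equal to the average over all tested compounds plus one standard deviation, cut at about 70% in these data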;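 further: luciferase from a UAS reporter driven by GAL4-VP16 transactivation; higher means less reporter light so more repression of VP16 activity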
Of the large screens only hits and unclear results are named; the others gave an inactive call (follow-up assays come after a bar, where shown). Sampled rows, rich in hits. Any-hit rate of the full collection: about 2.4%.

CC[C@H]1C=C[C@@H](C(C(=O)OC)C(=O)OC)CN1C(C)=O	none (no result: 697 NFkB inh, Jurkat NFkB inh, NR2E3 ag-2)
CC1Cc2ccccc2N1C(=O)COC(=O)c1ccc([N+](=O)[O-])o1 (stereo unspecified)	none (no result: NR2E3 ag-2)
CCOc1ccc(C(=O)Nc2ccc(N3CCN(C(C)=O)CC3)cc2)cc1[N+](=O)[O-]	none
Cc1cccc(NC(=S)Nc2cccc(C(F)(F)F)c2)n1	none
O=C(Cc1ccc(Cl)cc1Cl)Nc1ccncc1Cl	NR2E3 ag-1 98 | NR2E3 ag confirm 87 | GAL4-VP16 luc 78
O=C(O)c1cc(-n2nnnc2SCc2ccc([N+](=O)[O-])cc2)ccc1Cl	none
NC1=C(Br)C(=O)c2ncccc2C1=O	NR2E3 ag-1 99 (no result: 697 NFkB inh, Jurkat NFkB inh, NR2E3 ag-2) | NR2E3 ag confirm 92 | GAL4-VP16 luc inactive
CC(C)OC(=O)N(C)C[C@H]1OCc2cn(nn2)CCCC(=O)N([C@H](C)CO)C[C@@H]1C	none (no result: 697 NFkB inh, Jurkat NFkB inh, NR2E3 ag-2)
COC(=O)c1c(C)oc2ccc(N(C(=O)c3ccncc3)S(=O)(=O)c3ccc(C)cc3)cc12	NR2E3 ag-1 85 | NR2E3 ag confirm 95 | GAL4-VP16 luc 83
CCOC(=O)c1[nH]ncc1CN1CCC(Cc2ccccc2)(C(=O)OCC)CC1	none
CCCC(=O)NC(c1ccc(OC)cc1)c1c(O)ccc2ccccc12 (stereo unspecified)	none
Cc1ccc(S(=O)(=O)N2C[C@H]3N(C(=O)OC(C)C)N(C(=O)OC(C)C)C[C@H](OC(=O)NCC4CCCCC4)[C@@]3(O)C2)cc1	none (no result: 697 NFkB inh, Jurkat NFkB inh, NR2E3 ag-2) | NR2E3 ag confirm 70 | GAL4-VP16 luc inactive
Cc1ccc2nc(C(F)(F)F)c(C#N)c(N)c2c1	NR2E3 ag-1 75 | NR2E3 ag confirm inactive | GAL4-VP16 luc inactive
O=C(CNc1ccc(Br)cc1)Nc1ccc(S(=O)(=O)N2CCCCC2)cc1	none (no result: 697 NFkB inh, Jurkat NFkB inh, NR2E3 ag-2)
Fc1ccc(NC(=S)Nc2ccccc2Cl)cc1	none
CCc1ccc(NC(=S)N(CCCN2CCOCC2)Cc2ccco2)cc1	none | NR2E3 ag confirm inactive | GAL4-VP16 luc inactive
COc1ccc(CNC(=O)c2sccc2-c2ccccc2)cc1OC	none | NR2E3 ag confirm inactive | GAL4-VP16 luc inactive
OC(c1ccc(Cl)c(F)c1)c1ncc(-c2ccc(F)cc2)[nH]1 (stereo unspecified)	NR2E3 ag-1 79.6 (no result: 697 NFkB inh, Jurkat NFkB inh, NR2E3 ag-2) | NR2E3 ag confirm 78.5 | GAL4-VP16 luc inactive
O=C(OCC12CC3CC(CC(C3)C1)C2)c1ccc(NCc2cc(O)ccc2O)cc1	NR2E3 ag-1 74 (no result: 697 NFkB inh, Jurkat NFkB inh, NR2E3 ag-2) | NR2E3 ag confirm inactive | GAL4-VP16 luc inactive
COc1cc(OC)c(S(=O)(=O)Nc2ccccc2NC(=O)CN2CCOCC2)cc1NC(C)=O	none
O=c1cnc(-c2ccc(Cl)cc2)cn1O	none
O=C(O)C1=C[C@@H](O)[C@@H](O)[C@H](O)C1	none (no result: 697 NFkB inh, Jurkat NFkB inh, NR2E3 ag-2)
Cc1ccc(N/N=C(/Sc2nnnn2-c2ccccc2)C(=O)c2ccccc2)cc1	none
Cc1ccc([C@H]2C(C(=O)O)=CC[C@@H](c3ccc(Cl)c(Cl)c3)N2S(=O)(=O)c2ccc(C)cc2)cc1	none (no result: NR2E3 ag-2) | NR2E3 ag confirm inactive | GAL4-VP16 luc inactive
CCNc1nc2c(c(=O)n(C)c(=O)n2C)n1Cc1ccc(Cl)cc1	none | NR2E3 ag confirm 78 | GAL4-VP16 luc inactive
CCOCCCNC(=O)CSCc1nc(-c2ccc(SC)cc2)oc1C	NR2E3 ag-1 81 | NR2E3 ag confirm 81 | GAL4-VP16 luc 81
Cc1ccc(-c2nnn(CC(=O)Nc3ccc(S(=O)(=O)N4CCC(C)CC4)cc3)n2)cc1	none

Bioassay records (PubChem)
